Experimental data of several laboratories.
Protocols differ between the studies behind these lines.
Cell line: MCF7
Observed: cell growth or viability

O=c1nc(-c2ccc(Nc3nnc(-c4ccc(Cl)cc4)c4ccccc34)cc2)cc(-c2ccccc2)[nH]1  IC50 (MTT; 72 h): 0.16 µM
COc1ccc(-c2cc(-c3cc(OC)ccc3OC)c3c(=O)n(C)c(=O)n(C)c3n2)cc1  IC50 (MTT; 48 h): 19.8 µM
C=CC(=O)Nc1cc(Nc2nccc(-c3cn(C)c4ccccc34)n2)c(OC)cc1N(C)CCN(C)C  IC50 (MTS; 72 h): 8.34 µM
Cc1nc(Nc2ccc3c(c2)/C(=C/c2ccccc2)C(=O)N3Cc2ccccc2)c2ccccc2n1  IC50 (MTT): 11.6 µM
Cc1ccc(-c2cc(-c3c(Cl)cccc3Cl)c3c(=O)n(C)c(=O)n(C)c3n2)cc1  IC50 (MTT; 48 h): 6.41 µM
Cc1nc(Nc2ccc3c(c2)/C(=C/c2ccccc2)C(=O)N3C)c2ccccc2n1  IC50 (MTT): 28.8 µM
COc1cc2c3c(n(CCCn4ccnc4)c(=O)c2cc1OC)-c1nc2c(cc1C3=O)OCO2  IC50 (72 h): 0.372 µM
COc1ccc(-c2cc(-c3ccc(OC)cc3)c3c(=O)[nH]c(=O)[nH]c3n2)cc1  IC50 (MTT; 48 h): 8.38 µM
COc1cc2ncnc(N(C)c3ccc4c(c3)/C(=C/c3cccc(Cl)c3)C(=O)N4C)c2cc1OC  IC50 (MTT): 6.53 µM
Nc1ccccc1OC(=O)C=Cc1ccc(O)c(O)c1  IC50 (MTT): 22.3 µM
COc1cc2c3c(n(CCCNCCO)c(=O)c2cc1OC)-c1nc2c(cc1C3=O)OCO2  IC50 (72 h): 0.369 µM
COc1ccc(-c2cc(-c3ccccc3Cl)c3c(=O)n(C)c(=O)n(C)c3n2)cc1  IC50 (MTT; 48 h): 21.5 µM
CC1CCC(C(C)C)C(OC(=O)C=Cc2ccc(O)c(O)c2)C1 (centres unmarked)  IC50 (MTT): 28.6 µM
O=C(CCn1c(=O)ccc2ccccc21)N1CCOCC1  IC50 (MTT; 48 h): 9.77 µM
Cc1nc(NC(=O)N2CCC[C@H]2C(N)=O)sc1-c1ccnc(C(C)(C)C(F)(F)F)c1  IC50 (MTT): 1.89 µM
Cc1ccc(-c2cc(-c3ccc(Cl)c(F)c3)c3c(=O)n(C)c(=O)n(C)c3n2)cc1  IC50 (MTT; 48 h): 37 µM
Cc1nc(Nc2ccc3c(c2)/C(=C/c2ccccc2C)C(=O)N3)c2ccccc2n1  IC50 (MTT): > 50 µM
O=C(C=Cc1ccc(O)c(O)c1)OCc1ccccc1  IC50 (MTT): 85.2 µM
Cc1nc(Nc2ccc3c(c2)C(C)(C)C(=O)N3C)c2ccccc2n1  IC50 (MTT): 36.3 µM
COc1ccc(-c2cc(-c3c(OC)cccc3OC)c3c(=O)n(C)c(=O)n(C)c3n2)cc1  IC50 (MTT; 48 h): 11.3 µM
